# In BindingDB's records for doi:10.1021/jm960153q (Rhône-Poulenc Rorer, 1996):
# Target: Low-density lipoprotein receptor (Homo sapiens, UniProt P01130)
# Assay: Concentration at which one-half the maximum Low density lipoprotein receptor up-regulation is observed in HepG2 cells
# Summary of the method: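 HepG2 cells in 96-well plates at 10 000 cells/well, grown 3 days to 80% confluence. Compounds added in DMEM with 1% BSA for 24 h at several concentrations. Formaldehyde-fixed cells probed with MAC-C7 (0.5 µg/mL, 60 min, 4 °C), then alkaline phosphatase-linked anti-mouse IgG, then fluorogenic substrate. EC50 is the concentration giving half-maximal upregulation, determined only when upregulation at 3 µM exceeded 40%. Five replicates.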
# Low-density lipoprotein receptor, sequence (P01130 whole entry): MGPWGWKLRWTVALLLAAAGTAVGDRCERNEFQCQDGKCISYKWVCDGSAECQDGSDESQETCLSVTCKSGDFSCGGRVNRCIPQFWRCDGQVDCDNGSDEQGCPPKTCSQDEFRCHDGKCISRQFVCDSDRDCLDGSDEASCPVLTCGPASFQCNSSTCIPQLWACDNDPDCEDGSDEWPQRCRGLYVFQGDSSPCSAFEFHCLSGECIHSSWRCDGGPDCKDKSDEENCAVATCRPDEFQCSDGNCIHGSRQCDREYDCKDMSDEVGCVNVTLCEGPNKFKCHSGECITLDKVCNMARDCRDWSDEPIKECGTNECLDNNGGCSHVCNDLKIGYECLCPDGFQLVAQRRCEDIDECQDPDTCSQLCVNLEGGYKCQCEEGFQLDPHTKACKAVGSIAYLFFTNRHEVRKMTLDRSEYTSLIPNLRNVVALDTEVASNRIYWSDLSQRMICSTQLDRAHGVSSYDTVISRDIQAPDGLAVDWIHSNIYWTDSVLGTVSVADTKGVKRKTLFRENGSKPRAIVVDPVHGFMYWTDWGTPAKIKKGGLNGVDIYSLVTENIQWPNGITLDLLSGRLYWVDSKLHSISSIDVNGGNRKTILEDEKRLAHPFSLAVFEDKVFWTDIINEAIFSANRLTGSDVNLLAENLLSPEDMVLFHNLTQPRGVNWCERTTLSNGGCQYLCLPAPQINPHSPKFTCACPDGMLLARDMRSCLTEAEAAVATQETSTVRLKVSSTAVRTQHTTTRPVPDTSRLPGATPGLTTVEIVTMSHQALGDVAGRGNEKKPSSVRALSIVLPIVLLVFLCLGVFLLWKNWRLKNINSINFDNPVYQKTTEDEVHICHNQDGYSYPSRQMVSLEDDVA
row,EC50,Compound
1,2000 nM,Cc1ccc(C(=O)CCCC2CCCCC2)cc1NC(=O)c1cccnc1 [N-[5-(4-Cyclohexyl-butyryl)-2-methyl-phenyl]-nicotinamide]

# Target: not listed separately
# Assay: Concentration at which one-half of the maximum Low density lipoprotein receptor is upregulated in HepG2 cells
row,Compound,EC50
1,Cc1ccc(NC(=O)CCC2CCCCC2)cc1NC(=O)c1ccc(N)cc1 [4-Amino-N-[5-(3-cyclohexyl-propionylamino)-2-methyl-phenyl]-benzamide],3800 nM
2,Cc1ccc(NC(=O)CCC2CCCCC2)cc1NC(=O)c1ccccc1 [N-[5-(3-Cyclohexyl-propionylamino)-2-methyl-phenyl]-benzamide],2000 nM
3,"Cc1ccc(NC(=O)CCC2CCCCC2)cc1/C=C(\C#N)c1ccc2c(c1)OCO2 [N-[3-((Z)-2-Benzo[1,3]dioxol-5-yl-2-cyano-vinyl)-4-methyl-phenyl]-3-cyclohexyl-propionamide]",700 nM
4,Cc1ccc(NC(=O)CCC2CCCCC2)cc1NC(=O)c1ccc(CO)cc1 [N-[5-(3-Cyclohexyl-propionylamino)-2-methyl-phenyl]-4-hydroxymethyl-benzamide],7600 nM
5,Cc1ccc2nc(-c3cc(NC(=O)CCC4CCCCC4)ccc3C)[nH]c2c1 [3-Cyclohexyl-N-[4-methyl-3-(5-methyl-1H-benzoimidazol-2-yl)-phenyl]-propionamide],1300 nM
6,Cc1ccc(NC(=O)CCC2CCCCC2)cc1NC(=O)c1ccc(O)cc1 [N-[5-(3-Cyclohexyl-propionylamino)-2-methyl-phenyl]-4-hydroxy-benzamide],1700 nM
7,Cc1ccc(NC(=O)CCC2CCCCC2)cc1/C=C(\C#N)c1cccnc1 [N-[3-((Z)-2-Cyano-2-pyridin-3-yl-vinyl)-4-methyl-phenyl]-3-cyclohexyl-propionamide],1000 nM

# The remaining lines, values ahead:
row,EC50,Compound
1,7000 nM,Cc1ccc(NC(=O)CCC2CCCCC2)cc1C(=O)Nc1ccc(O)cc1 [5-(3-Cyclohexyl-propionylamino)-N-(4-hydroxy-phenyl)-2-methyl-benzamide]
2,4000 nM,Cc1ccc(NC(=O)CCCC2CCCCC2)cc1NC(=O)c1ccc(O)cc1 [N-[5-(4-Cyclohexyl-butyrylamino)-2-methyl-phenyl]-4-hydroxy-benzamide]
3,2500 nM,CC(=O)Oc1ccc(C(=O)Nc2cc(NC(=O)CCC3CCCCC3)ccc2C)cc1 [Acetic acid 4-[5-(3-cyclohexyl-propionylamino)-2-methyl-phenylcarbamoyl]-phenyl ester]
4,2000 nM,Cc1ccc(NC(=O)CCC2CCCCC2)cc1NC(=O)c1cccc(O)c1 [N-[5-(3-Cyclohexyl-propionylamino)-2-methyl-phenyl]-3-hydroxy-benzamide]
5,2000 nM,Cc1ccc(C(=O)NCCC2CCCCC2)cc1NC(=O)c1ccc(O)cc1 [N-(2-Cyclohexyl-ethyl)-3-(4-hydroxy-benzoylamino)-4-methyl-benzamide]
6,1300 nM,Cc1ccc(NC(=O)CCC2CCCCC2)cc1-c1nc2ccccc2[nH]1 [N-[3-(1H-Benzoimidazol-2-yl)-4-methyl-phenyl]-3-cyclohexyl-propionamide]
7,1200 nM,Cc1ccc(NC(=O)CCC2CCCCC2)cc1NC(=O)c1cccnc1 [N-[5-(3-Cyclohexyl-propionylamino)-2-methyl-phenyl]-nicotinamide]
8,700 nM,Cc1ccc(NC(=O)CCC2CCCCC2)cc1-c1nc2ccc(O)cc2[nH]1 [3-Cyclohexyl-N-[3-(5-hydroxy-1H-benzoimidazol-2-yl)-4-methyl-phenyl]-propionamide]
